Measurements from ChEMBL document CHEMBL4732120, “Discovery of novel PARP/PI3K dual inhibitors with high efficiency against BRCA-proficient triple negative breast cancer” (Eur J Med Chem, 2021).

What was measured:
[1] = system: MDA-MB-468; assay: Antiproliferative activity against human MDA-MB-468 cells measured after 7 days by Celltiter-glo assay; assay type: functional, cell-based; settings: MDA-MB-468, 168 h
Procedure, shortened: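 MDA-MB-468 cells grown in RPMI1640 with 10% FBS at 37 °C, 5% CO2. Seeded the day before dosing, grown 12 h, then exposed to a range of concentrations for 7 days. Viability read by CellTiter-Glo luminescence after 10 min at room temperature. Inhibition % = (1 − (RLU cpd − blank)/(RLU DMSO − blank)) × 100. IC50 from nonlinear regression of normalized dose-response.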

[2] = Elimination half life in mouse liver microsomes measured after 1 hr; assay type: ADME, Microsome; settings: read-out: beta t1/2
Procedure, shortened: (§1)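 Compound incubated 1 h with mouse, rat, dog, monkey or human liver microsomes. Derived values were the elimination rate constant k, the elimination half-life T1/2 and the intrinsic clearance CLint.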

[3] = Toxicity in Sprague-Dawley rat assessed as change in body weight at 1000 mg/kg, po administered as single dose measured on day 7 (reference value: 298 +/- 14 g); assay type: organism-based; settings: in vivo, 168 h, time 7 day
[4] = Elimination half life in dog liver microsomes measured after 1 hr; assay type: ADME, Canis lupus familiaris, Microsome; settings: read-out: beta t1/2; procedure, shortened: as §1
[5] = system: MDA-MB-468; assay: Antitumor activity against human MDA-MB-468 cells xenografted in BALB/c mouse assessed as tumor growth inhibition at 50 mg/kg, ip administered every two days for 34 days relative to control; settings: MDA-MB-468, ip, 816 h, read-out: TGI
[6] = Elimination rate constant in human liver microsomes measured after 1 hr; assay type: ADME, Microsome; procedure, shortened: as §1
[7] = system: MDA-MB-468; assay: Induction of apoptosis in human MDA-MB-468 cells assessed as necrotic cells at 1 uM measured after 72 hrs by Annexin V-FITC/propidium iodide staining based flow cytometry (reference value: 0.13%); assay type: functional
[8] = Intrinsic clearance in dog liver microsomes measured after 1 hr; assay type: ADME, Canis lupus familiaris, Microsome; settings: read-out: CLH; procedure, shortened: as §1
[9] = Elimination rate constant in dog liver microsomes measured after 1 hr; assay type: ADME, Canis lupus familiaris, Microsome; procedure, shortened: as §1
[10] = Toxicity in Sprague-Dawley rat assessed as death at 1000 mg/kg, po administered as single dose; assay type: organism-based; settings: in vivo
Procedure, shortened: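 Sprague-Dawley rats, n = 6 (3 male, 3 female), given a single oral dose of 1000 mg/kg. Deaths and body-weight change were recorded to estimate the maximum tolerated dose.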

[11] = Toxicity in Sprague-Dawley rat assessed as change in body weight at 1000 mg/kg, po administered as single dose measured on day 2 (reference value: 273 +/- 15 g); assay type: organism-based; settings: in vivo, 48 h, time 2 day

## NC(=O)c1cccc2cc(C(=O)N3CCN(c4nc(-c5cnc(NC(=O)CN6CCOCC6)cc5C(F)(F)F)nc(N5CCOCC5)n4)CC3)oc12
[1]
  IC50: 1400 nM
[2]
  half-life: 17.4 min
[3]
  Activity: 281 g
[4]
  half-life: 47.3 min
[5]
  inhibition in vivo at 50 mg/kg: 54.6%
[6]
  k el at 1 h: 0.000122 s⁻¹
[7]
  Activity: 3.47%
[8]
  microsomal CLint: 29.3 µL/min/mg
[9]
  k el at 1 h: 0.000245 s⁻¹
[10]
  Activity: Non-Toxic
[11]
  Activity: 267 g
